# Screens deposited in PubChem by several laboratories.
# M1 agonist = M1 muscarinic receptor agonists, primary screen, CHO-M1 cells, Fluo-4 calcium, agonist mode; Muscarinic acetylcholine receptor M1; Fluo-4 calcium fluorescence; hits give high values; B-score at 10 µM; 64,000 tested, 3% active; AID 626, 2007;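 active = fluorescence rise, raw or as B-score row- and column-corrected plate score, outside the 99.7% band of its plate's samples, either direction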
# D1 allo mod = D1 CRE-luciferase signal change, two-sided – cell-based, HEK293 D1, dopamine EC30, D1 allosteric modulator project, primary screen; D(1A) dopamine receptor (Homo sapiens), P21728; dopamine EC30 potentiation; actives deviate in either direction; B-score at 10 µM; 58,000 tested, 5.9% active; AID 641, 2007;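 active = luminescence count or its row- and column-corrected plate score outside the 99.7% band of the plate's sample wells, on either side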
# HePTP inhibitor = inhibitors of human HePTP phosphatase, primary screen, biochemical, absorbance, leukemia target | AID 521, 2006 | Tyrosine-protein phosphatase non-receptor type 7 (Homo sapiens), P35236 | 110,000 tested, 0.64% active | recombinant HePTP phosphatase activity, OD absorbance | inhibition, % at 20 µM; in the data active = inhibition above about 50%; inconclusive = no clear call, values can overlap the other calls;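 also: plate controls were vehicle for no effect and reference inhibitor for full effect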
# M1 antagonist = antagonists of rat M1 muscarinic receptor; CHO-M1 cells, Fluo-4 calcium, ACh EC80 antagonist mode; hits give low values; B-score at 10 µM; 64,000 tested, 3.4% active;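 active = calcium fluorescence response, raw or row-and-column corrected B-score, differing from the plate sample mean either way at a set confidence level, mostly lower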
# RORA act = activators of orphan receptor RORA, primary screen, cell-based, luminescence. Nuclear receptor ROR-alpha (Homo sapiens), P35398. CHO-K1 Gal4-RORA LBD luciferase reporter; percent increase over mock-subtracted basal signal. activation, % at 10 µM. 65,000 tested, 1.5% active. AID 560, 2006;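 active = activation above the mean of all tested compounds plus 3 SD, cut at about 49% in these data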;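 also: 0% = DMSO-treated RORA cells and 100% = added signal equal to DMSO minus mock-transfected cells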
# Target sequence (P35398 whole entry, looked up, the tested form may be a part): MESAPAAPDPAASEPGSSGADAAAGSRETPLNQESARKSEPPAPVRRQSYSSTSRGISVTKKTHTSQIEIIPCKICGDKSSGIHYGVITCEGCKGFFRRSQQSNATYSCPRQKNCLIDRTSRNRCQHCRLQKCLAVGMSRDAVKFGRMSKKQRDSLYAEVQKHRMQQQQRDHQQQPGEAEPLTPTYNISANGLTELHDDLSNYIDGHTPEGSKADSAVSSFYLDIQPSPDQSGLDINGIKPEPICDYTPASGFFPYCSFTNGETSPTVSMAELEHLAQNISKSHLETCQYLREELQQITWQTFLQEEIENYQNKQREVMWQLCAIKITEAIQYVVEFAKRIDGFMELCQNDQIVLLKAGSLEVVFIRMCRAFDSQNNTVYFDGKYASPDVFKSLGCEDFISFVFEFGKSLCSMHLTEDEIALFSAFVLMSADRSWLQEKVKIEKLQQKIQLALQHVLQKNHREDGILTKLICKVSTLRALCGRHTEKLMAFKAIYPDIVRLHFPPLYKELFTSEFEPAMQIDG
# SF1 activator = activators of human SF-1, primary screen, cell-based, CHO-K1, Gal4-SF-1 LBD, luciferase luminescence | activation, % at 10 µM | Steroidogenic factor 1 (Homo sapiens), Q13285 | AID 522, 2006 | CHO-K1 Gal4-SF-1 LBD luciferase reporter; % increase over DMSO SF-1-specific signal | 65,000 tested, 1.9% active;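 active = activation above the mean activation of all tested compounds plus 3 SD, cut at about 50% in these data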
#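 Test system: CHO-K1 cells co-transfected with Gal4 DBD–human SF-1 LBD, 5xGal4 luciferase reporter. Quantity: 4,000 cells per well. Compound: 10 µM only. Incubation: compound added 1 h post-seeding, 20 h exposure at 37 °C, 5% CO2. Detection: SteadyLite luciferase luminescence. Replication: one test per compound.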
# M1 agonist conf = rat M1 muscarinic receptor agonists, confirmation, CHO-M1 cells, Fluo-4 calcium, duplicate retest. fluorescence change (max-min) at 10 µM. shares compounds with M1 agonist. Fluo-4 calcium fluorescence, agonist mode; actives lie on both sides. 1,700 tested, 19% active;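 active = fluorescence change differs from the solvent-only DMSO control mean at a set confidence level in both duplicate runs; inconclusive = differs from solvent-only control mean in just one of two runs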;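 also: an EC20 dose of acetylcholine follows compound addition during the same imaging run; raw fluorescence intensity difference in instrument units with no normalization to controls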
# M4 ag counter = agonist activity at rat M4 receptor, confirmation, counter-screen for M1 allosteric modulator project, cell-based, agonist mode. shares compounds with M1 agonist. CHO M4/Gqi5 cells, Fluo-4 calcium fluorescence; actives lie on both sides. fluorescence change (max-min) at 10 µM. 1,700 tested, 9% active. AID 1741, 2009;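 active = fluorescence change differing from the plate's solvent-only control wells at 99.7% confidence in both duplicates, whether higher or lower; inconclusive = differs from solvent controls in only one of two duplicates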
# M1 antag conf = rat M1 muscarinic receptor antagonists, confirmation, CHO cells, Fluo-4 calcium, duplicate; shares compounds with M1 antagonist; ACh EC80 antagonism; hits give low values; calcium response (max-min fluorescence) at 10 µM; 1,700 tested, 43% active;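 active = calcium response below the same-plate mean of wells given acetylcholine alone at its 80%-effect dose, minus 3 SD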;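 also: raw fluorescence intensity difference in arbitrary instrument units and not normalized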
# mGluR4 antag = human mGluR4 response to M1 antagonist hits, M1 allosteric modulator project, cell-based, antagonist mode, secondary assay 1. shares compounds with M1 antagonist. CHO-mGluR4 calcium flux, Fluo-4 fluorescence, glutamate EC80; hits give low values. fluorescence response (max-min) at 10 µM. 1,700 tested, 0.9% active. AID 678, 2007;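 active = fluorescence response below the plate's average for near-maximal glutamate wells, less 3 SD of those wells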;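 also: raw unnormalized fluorescence span taken in the window right after glutamate addition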
# D1 mod confirm = D1 receptor positive allosteric modulators, retest, confirmation, cell-based, HEK293 D1, CRE-luciferase, duplicate; shares compounds with D1 allo mod; dopamine EC30 potentiation; hits give high values; luminescence at 10 µM; 2,200 tested, 88% active; AID 642, 2007;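 active = luminescence in either of two replicates above the same-plate mean plus 3 SD of the low-dose dopamine control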
# D1 no dopamine = D1 receptor agonism without dopamine, confirmation, mechanism study for D1 allosteric modulator project, cell-based, HEK293 D1, CRE-luciferase, secondary assay 1; shares compounds with D1 allo mod; luminescence, no dopamine; hits give high values; luminescence at 10 µM; 1,900 tested, 0.8% active; AID 646, 2007; in the data active = luminescence above about 3900
# Isoprot counter = alters isoproterenol CRE-luciferase response in HEK293 cells | calls only at 10 µM | shares compounds with D1 allo mod | HEK293 D1 CRE-luciferase, isoproterenol EC30 counter-screen | AID 647 | 2,200 tested, 63% active;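 active = luminescence in either replicate above plate mean of wells with a partly effective reference agonist dose plus 3 SD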;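 also: isoproterenol raises cAMP through native beta-adrenoceptor Gs so signal bypasses D1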
# Starred values were filed as active, the others as inactive; i = inactive; ? = inconclusive; · = no result given. Only some compounds are listed: those with a hit (about 8.2% of all), similar ones and a draw of the others.
SMILES,M1 agonist,D1 allo mod,HePTP inhibitor,M1 antagonist,RORA act,SF1 activator,M1 agonist conf,M4 ag counter,others
CC1CCCCN1CCNC(=O)c1cc2c(=O)n(C)c3ccccc3c2n1C (stereo not drawn),-2.7*,0.41,0,-4.2*,7,16,-17,-25,M1 antag conf=419*;mGluR4 antag=254
O=C(c1cc(-c2ccccc2)nc2ccccc12)N1CCN(c2ccccn2)CC1,4.1*,-2.7,9,-1.2,1,6,-16,-41,
CC1CCN(c2nc(-c3ccccc3)c(C#N)c(=O)[nH]2)CC1,-1.3,·,4,0.15,-4,-2,·,·,
CCOC(=O)c1cccnc1SCC(=O)N(C)c1ccccc1,0.36,0.17,-3,0.38,-29,-19,·,·,
O=C1c2ccccc2-c2onc3ccc(NCCCn4ccnc4)c1c23,97*,3.9*,?,-11*,11,28,9,272,D1 mod confirm=11264*;D1 no dopamine=1320;Isoprot counter=i
Clc1ccc(-c2nn3c(-c4cccc(Cl)c4)nnc3s2)cc1,0.0064,·,-1,0.28,-9,-9,·,·,
CC(=O)Nc1c2c3c(cccc3n(C)c1=O)C(=O)c1ccccc1-2,9.4*,0.086,17,-0.37,-19,-10,68*,?,
COC(=O)c1ccc(CC(=O)c2ccc(O)cc2O)o1,20*,-2.2*,1,0.13,-15,22,37,11,
COc1ccc(-c2ccc(=O)n(CC(=O)Nc3cccc(O)c3)n2)cc1OC,-0.44,29*,-13,0.0071,-13,4,·,·,D1 mod confirm=4824;D1 no dopamine=1660;Isoprot counter=i
CCC(CC)C(=O)Nc1c2c(nn1-c1ccc(OC)cc1)CS(=O)C2 (stereo not drawn),-2.4*,1.5,-5,-3.3*,-11,2,?,-36,M1 antag conf=675;mGluR4 antag=175
O=S(=O)(Nc1ccccn1)c1ccc(Cl)cc1,0.14,1.3,10,1.3,-3,-4,·,·,
CCOc1ccc(N=Cc2c(O)cc(C)oc2=O)cc1,-3.4*,0.8,1,-10*,-10,-4,-13,?,M1 antag conf=688;mGluR4 antag=203
Cn1cc(C(=O)c2ccccc2)cc1-c1nc2ccccc2n1C,6.5*,-0.019,-5,-0.63,13,25,-3,-6.8,
CC(C)COC(=O)C(C#N)c1nc2ccccc2nc1N1CCN(Cc2ccccc2)CC1 (stereo not drawn),-2.3*,-0.42,13,-1.3*,14,-17,8.3,-8.4,M1 antag conf=631;mGluR4 antag=178
CCCc1cc(=O)n2[nH]c(-c3ccc(F)cc3)cc2n1,·,·,-4,·,·,·,·,·,
O=CN1Cc2[nH]c3ccccc3c2N(c2ccc(Cl)cc2)C1=O,4.8*,9*,2,-0.046,-9,0,16,-20,D1 mod confirm=10080*;D1 no dopamine=1192;Isoprot counter=i
c1ccc2sc(NC3=NCN(Cc4ccc5c(c4)OCO5)CN3)nc2c1,0.0037,0.87,6,-0.6,-14,-8,·,·,
N#Cc1c(SCC(=O)c2cccs2)nc2c(c1-c1ccncc1)CCCC2,·,·,11,·,·,·,·,·,
CCOc1ccccc1NC(=O)CC1Nc2cc(C)c(C)cc2NC1=O (stereo not drawn),-2.3*,1.3,-1,-2.6*,10,2,-10,-41,M1 antag conf=597;mGluR4 antag=232
CCS(=O)(=O)N1CCC(c2nc(-c3ccc(C(F)(F)F)cc3)no2)CC1,-0.56,-0.69,-2,-0.4,15,1,·,·,
CCOC(=O)c1c(NC(=O)c2ccc([N+](=O)[O-])cc2Cl)sc(C)c1C,·,·,-5,·,·,·,·,·,
CCOc1ccccc1Oc1coc2cc(O)ccc2c1=O,-2.8,-0.21,-3,-0.54,18,17,·,·,
CCOC(=O)c1c(C)oc2c1c(C=NCc1ccccn1)c(O)c1ccccc12,7.1*,4.2*,15,-0.95,4,-22,28,-18,D1 mod confirm=12568*;D1 no dopamine=1616;Isoprot counter=i
CCc1nnc(NC(=O)c2ccc(N3C(=O)CCC3=O)cc2)s1,-2.5*,-1.1,-11,-3.1*,20,42,?,0.15,M1 antag conf=694;mGluR4 antag=199
CCOC(=O)c1ccc(NC(=O)N2CCN(CCc3ccccc3)CC2)cc1,-2.4*,-1.4,3,-2.2*,-1,3,-1.7,-23,M1 antag conf=459;mGluR4 antag=192
O=C1C(Cl)=C(N2CCN(Cc3ccccc3)CC2)C(=O)N1c1ccccc1,-1.4,0.28,0,-0.077,-9,-18,·,·,
CC1(C)CC(=O)c2sc(NC(=O)CN3CCOCC3)nc2C1,-0.67,-0.8,2,0.054,-11,7,·,·,
CCOc1cccc(C(=O)Nc2nc3ccc(C)cc3s2)c1,·,·,6,·,·,·,·,·,
COC(=O)c1cccc(S(=O)(=O)N2CCC(NC(=O)NC34CC5CC(CC(C5)C3)C4)CC2)c1,3.8*,4.6*,-2,-1.7,0,3,?,-58,D1 mod confirm=11624*;D1 no dopamine=1536;Isoprot counter=i
O=C(NCCCNC(=O)c1cccs1)c1cccs1,-1.2,-0.2,2,-0.42,-17,-20,·,·,
